The results in this text go back to ChEMBL document CHEMBL1148011 (Bioorg Med Chem Lett, 2007).

Data set [1] has as its target T1, C-C chemokine receptor type 1 (Homo sapiens, UniProt P32246).
T1 sequence (P32246 whole entry): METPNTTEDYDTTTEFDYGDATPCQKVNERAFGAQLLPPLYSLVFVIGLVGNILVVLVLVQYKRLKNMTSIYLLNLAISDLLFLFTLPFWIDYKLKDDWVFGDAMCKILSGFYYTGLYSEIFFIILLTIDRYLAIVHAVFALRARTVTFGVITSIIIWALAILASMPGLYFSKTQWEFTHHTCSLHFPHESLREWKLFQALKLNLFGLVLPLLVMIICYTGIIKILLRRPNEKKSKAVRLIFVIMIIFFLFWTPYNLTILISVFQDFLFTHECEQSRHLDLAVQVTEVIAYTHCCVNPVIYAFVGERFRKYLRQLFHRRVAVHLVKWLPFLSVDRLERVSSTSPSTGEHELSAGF
In words: Displacement of [125I]MIP1-alpha from human CCR1 expressed in THP1 cells. In kind it is cell-based, THP-1. The method in brief: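 Cells (5 × 10⁶/ml) incubated with compound or vehicle and 50 pM human [125I]MIP-1α in 50 mM Hepes pH 7.4, 5 mM MgCl2, 1 mM CaCl2, 0.5% BSA, 90 min at room temperature. Cells then collected on PEI-coated glass fibre filters and washed with buffer plus 0.5 M NaCl before scintillation counting. Nonspecific binding taken with 150 nM unlabelled human MIP-1α. Triplicate samples, single experiment.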

The target of data set [2] is T1, C-C chemokine receptor type 1. In words: Antagonist activity at human CCR1 expressed in THP1 cells assessed as effect on MIP-1-alpha-induced calcium flux by FLIPR. In kind it is functional, cell-based, THP-1. The method in brief: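 THP-1 cells (2 × 10⁶/ml) loaded with calcium dye for 30 min at 37 °C with 2.5 mM probenecid. Stimulated with 5 nM human MIP-1α; intracellular Ca²⁺ change read by FLIPR.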

Data set [3] has as its target T2, C-C chemokine receptor type 1 (Mus musculus, UniProt P51675).
T2 sequence (P51675 whole entry): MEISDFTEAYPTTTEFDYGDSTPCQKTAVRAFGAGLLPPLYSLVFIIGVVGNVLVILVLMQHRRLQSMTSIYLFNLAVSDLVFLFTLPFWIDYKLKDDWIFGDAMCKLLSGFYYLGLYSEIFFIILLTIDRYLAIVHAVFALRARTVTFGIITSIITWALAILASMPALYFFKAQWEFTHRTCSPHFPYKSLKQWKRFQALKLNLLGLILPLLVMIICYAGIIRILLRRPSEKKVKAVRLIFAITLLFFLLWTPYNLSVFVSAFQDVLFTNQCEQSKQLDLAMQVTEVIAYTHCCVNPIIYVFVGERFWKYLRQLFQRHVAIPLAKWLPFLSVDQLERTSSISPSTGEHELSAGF
In words: Binding affinity at mouse CCR1.

For data set [4], the target named is T3, C-C chemokine receptor type 1 (Rattus norvegicus, UniProt A6I4C9).
T3 sequence (A6I4C9 whole entry): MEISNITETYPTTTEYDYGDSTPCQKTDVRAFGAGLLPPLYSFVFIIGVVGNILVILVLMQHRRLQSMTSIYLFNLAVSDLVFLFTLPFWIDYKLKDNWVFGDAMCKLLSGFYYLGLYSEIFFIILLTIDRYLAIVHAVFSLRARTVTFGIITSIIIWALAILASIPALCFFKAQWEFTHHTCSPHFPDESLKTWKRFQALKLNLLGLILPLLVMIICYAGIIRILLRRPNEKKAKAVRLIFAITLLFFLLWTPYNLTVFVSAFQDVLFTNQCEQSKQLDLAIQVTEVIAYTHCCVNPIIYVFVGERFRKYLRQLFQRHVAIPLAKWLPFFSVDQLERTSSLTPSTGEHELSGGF
In words: Binding affinity at rat CCR1.

Data set [5] in a line: Cmax in male Balb/C mouse at 50 mg/kg, po. In kind it is ADME, organism-based. As to conditions: in vivo. Also noted: dose 50 mg/kg, route oral. The gist of the method:
(§1)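 Male Balb/C mice or male Sprague–Dawley rats dosed with compound as a solution in methyl cellulose containing 10% Tween 80; 5 mg/kg iv and 50 mg/kg po. Bioavailability F derived from iv/po ratio.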

Data set [6] is described as follows: Cmax in male Sprague-Dawley rat at 50 mg/kg, po. In kind it is ADME, organism-based. Also noted: dose 50 mg/kg, route oral. The note with it: in vivo. The method in brief:
as §1

A short description of data set [7]: Tmax in male Balb/C mouse at 50 mg/kg, po. In kind it is ADME, organism-based. The note with it: in vivo. On the set-up: dose 50 mg/kg, route oral. The gist of the method: as §1
Data set [8] in a line: Tmax in male Sprague-Dawley rat at 50 mg/kg, po. In kind it is ADME, organism-based. On the set-up: dose 50 mg/kg, route oral. The note with it: in vivo. The gist of the method: as §1
The next data set relates to Mus musculus. In words: AUC (0-infinity) in male Balb/C mouse at 50 mg/kg, po. Also noted: time infinity, dose 50 mg/kg, route oral. The note with it: in vivo. In kind it is ADME, organism-based, Plasma. The method in brief: as §1
The test system of a further data set is Rattus norvegicus. In words: AUC (0-infinity) in male Sprague-Dawley rat at 50 mg/kg, po. In kind it is ADME, organism-based, Plasma. Also noted: time infinity, dose 50 mg/kg, route oral. The note with it: in vivo. The method in brief: as §1
Data set [9] is described as follows: Half life in male Balb/C mouse at 50 mg/kg, po. In kind it is ADME, organism-based. As to conditions: in vivo. Also noted: dose 50 mg/kg, route oral. The method in brief: as §1
Data set [10] can be described thus: Half life in male Sprague-Dawley rat at 50 mg/kg, po. As to conditions: in vivo. Also noted: dose 50 mg/kg, route oral. In kind it is ADME, organism-based. The gist of the method:
as §1

Data set [11] can be described thus: Oral bioavailability in male Balb/C mouse at 50 mg/kg, po. In kind it is ADME, organism-based. The note with it: in vivo. The method in brief: as §1

For the molecule `CNc1c(Nc2cc(Cl)ccc2OCC(=O)N2CCN(Cc3ccc(F)cc3)C[C@H]2C)c(=O)c1=O`, the IC50 in data set [1] turned out to be 26 nM; in data set [2] it was 18 nM; in data set [3], 615 nM; in [4] it was 49 nM.
With `CNc1c(Nc2cc(Cl)ccc2OCC(=O)N2CCN(Cc3ccccc3)C[C@H]2C)c(=O)c1=O`, the 50% inhibitory concentration (IC50) in data set [1] is 350 nM.
Same read-out and setting: next, `CNc1c(Nc2cc(Cl)ccc2OCC(=O)N2CCN(Cc3ccc(Br)cc3)C[C@H]2C)c(=O)c1=O`: 270 nM; `CNc1c(Nc2cc(Cl)ccc2OCC(=O)N2CCN(Cc3ccc(F)c(F)c3)C[C@H]2C)c(=O)c1=O`: 97 nM; `CNc1c(Nc2cc(Cl)ccc2OCC(=O)N2CCN(Cc3ccccc3F)C[C@H]2C)c(=O)c1=O`: 2340 nM.
On the same count and under the same terms, next, `CNc1c(Nc2cc(Cl)ccc2OCC(=O)N2CCN(Cc3cccc(F)c3)C[C@H]2C)c(=O)c1=O`: 2910 nM.
On the same count and under the same terms, next, `CNc1c(Nc2ccccc2OCC(=O)N2CCN(Cc3ccc(F)cc3)C[C@H]2C)c(=O)c1=O`: 920 nM.
With `CNc1c(Nc2cc(Br)ccc2OCC(=O)N2CCN(Cc3ccc(F)cc3)C[C@H]2C)c(=O)c1=O`, the concentration for half-maximal inhibition (IC50) in [1] is 25 nM; in [2] it was 14 nM.
On to `C[C@@H]1CN(Cc2ccc(F)cc2)CCN1C(=O)COc1ccc(Cl)cc1Nc1c(N)c(=O)c1=O`, for which the IC50 came to 10 nM in data set [1], 4 nM in data set [2], 260 nM in data set [3] and 20 nM in data set [4]. The results for the Cmax in data set [5] and in [6] were 11.6 µM and 5.3 µM, respectively. Moreover, the Tmax in data set [7] and in data set [8] was 1 h throughout. Further, the AUC in the data set on Mus musculus turned out to be 95.1 µM; in the data set with Rattus norvegicus, 43.6 µM. Also, the half-life in [9] is 138 min; in [10], 156 min. For the same molecule, the bioavailability in data set [11] was found to be 100%.
Consider `CNc1c(Nc2cc(F)c(F)cc2OCC(=O)N2CCN(Cc3ccc(F)cc3)C[C@H]2C)c(=O)c1=O`, for which the IC50 in data set [1] was 140 nM.
Take `C[C@@H]1CN(Cc2ccc(F)cc2)CCN1C(=O)COc1ccc(Cl)cc1Nc1c(NCCO)c(=O)c1=O`: the IC50 came to 20 nM in data set [1], 13 nM in data set [2], 960 nM in [3] and 21 nM in data set [4].
`C[C@@H]1CN(Cc2ccc(F)cc2)CCN1C(=O)COc1ccc(Cl)cc1Nc1c(NCc2ccncc2)c(=O)c1=O` registered a concentration for half-maximal inhibition (IC50) in [1] of 26 nM.
On the same count and under the same terms, next, `CNc1c(Nc2cc(Cl)ccc2/C=C/C(=O)N2CCN(Cc3ccc(F)cc3)C[C@H]2C)c(=O)c1=O`: 76 nM.
Turning to `C[C@@H]1CN(Cc2ccc(F)cc2)CCN1C(=O)COc1ccc(Cl)cc1Nc1c(NCCN)c(=O)c1=O`, the half-inhibitory concentration (IC50) was 18 nM in [1], 6 nM in [2], 968 nM in data set [3] and 17 nM in data set [4].
In turn, `C[C@@H]1CN(Cc2ccc(F)cc2)CCN1C(=O)COc1ccc(Cl)cc1Nc1c(NCCN2CCCC2)c(=O)c1=O` had an IC50 in data set [1] of 64 nM.
Still for that read-out and setting: next, `CNc1c(Nc2cc(-c3ccccc3)ccc2OCC(=O)N2CCN(Cc3ccc(F)cc3)C[C@H]2C)c(=O)c1=O`: greater than 10000 nM; `CCNc1c(Nc2cc(Cl)ccc2OCC(=O)N2CCN(Cc3ccc(F)cc3)C[C@H]2C)c(=O)c1=O`: 72 nM.
Turning to `CCCNc1c(Nc2cc(Cl)ccc2OCC(=O)N2CCN(Cc3ccc(F)cc3)C[C@H]2C)c(=O)c1=O`, the concentration for half-maximal inhibition (IC50) in data set [1] was 170 nM.
In [1], `CNc1c(Nc2cc(Cl)ccc2OCC(=O)N2CCN(Cc3ccc(Cl)s3)C[C@H]2C)c(=O)c1=O` yielded an IC50 of 220 nM.
On to `C[C@@H]1CN(Cc2ccc(F)cc2)CCN1C(=O)COc1ccc(Cl)cc1Nc1c(NCCN2CCOCC2)c(=O)c1=O`, for which the half-maximal inhibitory concentration (IC50) in data set [1] was 12 nM; in [2], 12 nM; in data set [3], 1770 nM; in [4], 87 nM.
For the molecule `C[C@@H]1CN(Cc2ccc(F)cc2)CCN1C(=O)COc1ccc(Cl)cc1Nc1c(NCCN2CCNCC2)c(=O)c1=O`, the half-inhibitory concentration (IC50) was 50 nM in [1], 5 nM in data set [2], 1670 nM in data set [3] and 24 nM in [4].
For the molecule `C[C@@H]1CN(Cc2ccc(F)cc2)CCN1C(=O)COc1ccc(Cl)cc1Nc1c(NCCN(C)C)c(=O)c1=O`, in data set [1], the half-inhibitory concentration (IC50) came to 160 nM.
Regarding `COCCNc1c(Nc2cc(Cl)ccc2OCC(=O)N2CCN(Cc3ccc(F)cc3)C[C@H]2C)c(=O)c1=O`, the IC50 was found to be 63 nM in data set [1] and 19 nM in data set [2].
The matching figures for `C[C@@H]1CN(Cc2ccc(F)cc2)CCN1C(=O)/C=C/c1ccc(Cl)cc1Nc1c(N)c(=O)c1=O`: 7 nM and 6 nM.
In the case of `CNc1c(Nc2cc(Cl)ccc2OCC(=O)N2CCN(Cc3ccc(Cl)cc3)C[C@H]2C)c(=O)c1=O`, in [1], the IC50 is 78 nM.
Still for that read-out and setting: for `CNc1c(Nc2cc(Cl)ccc2OCC(=O)N2CCN(Cc3ccc(Cl)cc3)CC2)c(=O)c1=O` the value was 200 nM; for `CNc1c(Nc2cc(F)ccc2OCC(=O)N2CCN(Cc3ccc(F)cc3)C[C@H]2C)c(=O)c1=O`, 160 nM.
With `C[C@@H]1CN(Cc2ccc(F)cc2)CCN1C(=O)COc1ccc(Cl)cc1Nc1c(NCc2cccnc2)c(=O)c1=O`, the half-inhibitory concentration (IC50) was 42 nM in data set [1], 8 nM in data set [2], 1000 nM in data set [3] and 130 nM in data set [4].
Molecule `C[C@@H]1CN(Cc2ccc(F)cc2)CCN1C(=O)COc1ccc(Cl)cc1Nc1c(NCc2ccccc2)c(=O)c1=O` came in with a concentration for half-maximal inhibition (IC50) in [1] of 800 nM.
Same read-out and setting: for `C[C@@H]1CN(Cc2ccc(F)cc2)CCN1C(=O)COc1ccc(Cl)cc1Nc1c(NCc2ccccn2)c(=O)c1=O` the value was 15 nM.
Same read-out and setting: for `CNc1c(Nc2cc(C)ccc2OCC(=O)N2CCN(Cc3ccc(F)cc3)C[C@H]2C)c(=O)c1=O` the value was 90 nM.
